DNMT1 block: human DNMT1 methyltransferase inhibitors, primary screen, biochemical, molecular beacon, fluorescence, HinP1I cleavage, uHTS. hit rate 0.83% among 360,000. inhibition (reported as % activation of signal), % at 10 µM; in the data active = inhibition above about 50%
Scp1 inh: Scp-1 phosphatase inhibitors, primary screen, biochemical, colorimetric, uHTS; Recombinant Scp1, phosphopeptide, malachite green phosphate absorbance; inhibition, % at 20 µM; AID 493091, 2011; hit rate 0.88% among 340,000;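 active = inhibition above about 50% at 20 µM, limit read from the data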;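 note: plate controls were DMSO wells with enzyme for no effect and wells lacking enzyme for full effect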
Target sequence (Q9GZU7 76-261 limits assumed): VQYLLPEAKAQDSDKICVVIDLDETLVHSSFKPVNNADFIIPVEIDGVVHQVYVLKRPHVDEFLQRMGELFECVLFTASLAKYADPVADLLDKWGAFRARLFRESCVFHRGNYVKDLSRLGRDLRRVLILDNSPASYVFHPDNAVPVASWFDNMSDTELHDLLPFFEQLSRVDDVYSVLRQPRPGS
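Assay system: SCP-1 catalytic fragment, aa 76-261 | Buffer or medium: Tris acetate buffer pH 5.5 with MgCl2 and Tween-20 | Compound: One concentration, 20 µM, with 1.0% DMSO | Also added: Phospho 17-mer peptide substrate | Signal: Absorbance at 630 nm | Incubation: 45 min enzyme reaction at room temperature | Measure: % inhibition of SCP-1 phosphate liberation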
LMPTP block: LMPTP phosphatase inhibitors, primary screen, biochemical, fluorescence intensity, uHTS; recombinant LMPTP-A, OMFP fluorogenic substrate; Low molecular weight phosphotyrosine protein phosphatase (Homo sapiens), P24666; inhibition, % at 20 µM; AID 651560, 2012; hit rate 0.22% among 360,000;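 active = compounds that cut the enzyme signal by at least half of the control window in the single-dose screen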;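 note: plate controls were DMSO wells with enzyme plus substrate for no effect and substrate without enzyme for full effect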
Target sequence (P24666 whole entry, looked up): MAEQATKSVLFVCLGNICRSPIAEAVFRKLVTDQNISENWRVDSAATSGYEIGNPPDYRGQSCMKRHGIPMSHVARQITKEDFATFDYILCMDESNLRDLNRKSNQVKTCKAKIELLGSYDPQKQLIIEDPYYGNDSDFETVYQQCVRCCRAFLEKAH
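Test system: LMPTP-A phosphatase enzyme; input: 0.625 nM LMPTP-A final; reagent: OMFP substrate, 400 µM final; compound dosing: 20 µM single dose, 3% DMSO; incubation: 50 min dark incubation at room temperature; measured by: endpoint fluorescence intensity from OMFP dephosphorylation; measure: % inhibition relative to no-enzyme and uninhibited control wells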
STEP block: STEP phosphatase inhibitors, primary screen, biochemical, fluorescence intensity, uHTS. Tyrosine-protein phosphatase non-receptor type 5 (Homo sapiens), P54829. recombinant STEP, OMFP fluorogenic substrate. inhibition, % at 20 µM. hit rate 0.25% among 360,000;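 active = inhibition at 20 µM, scaled per plate between control wells, above about 37%, limit read from the data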;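 note: 0% = DMSO with enzyme and substrate and 100% = substrate only without enzyme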
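Assay system: isolated STEP enzyme / Timing: 20 min at room temperature, dark / Doses: 20 µM, 1% DMSO / Technique: fluorescence intensity, excitation 480 nm, emission 540 nm / Reagent: fluorogenic phosphatase substrate OMFP at 25 µM final / Measure: percent inhibition scaled to no-enzyme and uninhibited-enzyme controls, plate-pattern corrected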
SUMO1 PPI mod: modulators of SUMO1 protein-protein interactions, primary screen, biochemical, uHTS; inhibition, % at 20 µM; hit rate 0.33% among 360,000; AID 602429, 2012; SUMO1 binding to a labelled peptide, TR-FRET, 1 h; Small ubiquitin-related modifier 1 (Homo sapiens), P63165; in the data active = inhibition above about 37%
Target sequence (P63165 whole entry, looked up): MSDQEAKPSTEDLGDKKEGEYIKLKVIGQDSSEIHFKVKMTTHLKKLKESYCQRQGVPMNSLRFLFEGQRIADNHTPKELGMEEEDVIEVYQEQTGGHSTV
* = called active by the depositor; . = not tested or not shown. Only some compounds are listed: those with a hit (about 1.7% of all), similar ones and a draw of the others.

SMILES | DNMT1 block | Scp1 inh | LMPTP block | STEP block | SUMO1 PPI mod
COC(=O)c1c[nH]c2c1-c1cc(C(=O)OCc3ccccc3)n(S(=O)(=O)c3ccc(C)cc3)c1C(=O)C2=O | 96.2* | 4.7 | 60.3* | 5.3 | -0.7
COc1cc(-c2noc(C)c2/C=C/c2ccc(C(=O)O)cc2)cc(OC)c1OC | 60.6* | 16.1 | 2.1 | 2.4 | -2.8
C/C(N)=C(/C#N)C(=O)CSc1nc2ccccc2c(=O)n1Cc1ccc(F)cc1 | 34.0 | 72.6* | 17.5 | 24.1 | 0.4
O=C(CN1CCN(c2ccccc2F)CC1)c1ccc2cc[nH]c2c1 | -18.7 | 2.4 | 67.3* | 1.8 | -0.5
CC(=O)Nc1cccc(-c2ccnc3c2CC(C)(C(=O)NCc2ccc(N(C)C)cc2)O3)c1 (centres undefined) | 1.0 | . | -0.3 | 1.6 | 0.4
COc1ccc([N+](=O)[O-])cc1NC(=S)NC(C)=O | 1.5 | -5.7 | 0.7 | -3.7 | -11.1
CC1CCCC/C1=N\NC(=S)NCCc1ccccc1 (centres undefined) | 0.5 | -0.7 | 0.0 | -0.8 | -7.1
CC(C)C(C(=O)O)N1C(=O)/C(=C/C=C/c2ccco2)SC1=S (centres undefined) | 84.5* | 96.8* | 77.6* | 92.2* | 108.2*
COCCCn1c(-c2ccco2)nc2ccccc2c1=O | -4.9 | 0.6 | 0.2 | -1.8 | -4.7
CCN1C(=O)/C(=C\c2ccc(-c3ccc([N+](=O)[O-])cc3OC)o2)SC1=Nc1cccc(C(=O)O)c1 | -18.8 | -8.8 | 8.3 | 3.8 | 54.2*
Cc1csc2c(=O)sc(NC(=O)c3ccco3)nc12 | 0.1 | 6.3 | 24.5 | 8.8 | -21.3
CCC(CO)Oc1cc(NC(=O)c2ccc(F)cc2)c2ncn(C(C)C)c2c1 (centres undefined) | 0.3 | -3.0 | -0.2 | -2.0 | 1.4
CCCOc1ccc(-c2nn(-c3ccccc3)cc2/C=C2\SC(N)=NC2=O)cc1 | 55.2* | -5.0 | 0.4 | 3.7 | 10.9
CCN1/C(=C/c2ccc3ccccc3[n+]2CC)C=Cc2ccccc21 | 40.0 | 104.2* | 46.4 | 23.7 | 19.5
COC(=O)c1ccc(NC(=O)COc2ccc(N(C)S(=O)(=O)c3ccc(C)cc3)cc2)cc1 | -4.3 | -7.7 | 3.5 | 0.7 | 1.2
CC1(C)C2CC[C@]3(C)[C@H](C(=O)C=C4[C@@H]5C[C@@](C)(C(=O)O)CC[C@]5(C)CC[C@]43C)[C@@]2(C)CC[C@@H]1O[C@H]1O[C@H](C(=O)O)[C@@H](O)[C@H](O)[C@H]1O[C@@H]1O[C@H](C(=O)O)[C@@H](O)[C@H](O)[C@H]1O (some centres undefined) | 1.4 | . | -2.0 | -1.8 | 40.9*
COc1ccccc1CNc1nc(NCc2ccc(NC(C)=O)cc2)c2sccc2n1 | -12.3 | . | 65.1* | 1.7 | 2.0
COC(=O)Cc1c(C(=O)OC)nnn1-c1cccc(C(F)(F)F)c1 | 0.0 | -1.2 | -1.7 | -2.2 | -2.3
CCOC(=O)C1(C)CCCN(C(=O)CCc2ccccc2)C1 (centres undefined) | 3.9 | . | 0.2 | -0.4 | -7.4
CCn1cc(/C=C/c2cc[n+](C)cc2)c2ccccc21 | 26.2 | 67.5* | 1.2 | -13.5 | -124.9
CCOc1ccc(OCc2ccc(C(=O)NN)o2)cc1 | -3.6 | 9.8 | -2.0 | -1.4 | 0.3
CSc1ccc(C2=C/C(=C3/SC(=S)NC3=O)c3ccccc3O2)cc1 | 70.3* | -11.7 | 1.9 | 3.0 | -17.6
CC(C)c1nnc(NC(=O)Cc2cccs2)s1 | -2.4 | -3.0 | -1.8 | -0.4 | -0.2
COc1cc(C(=O)NN2C(=O)NC3(CCC(C)CC3)C2=O)ccc1OC(F)F (centres undefined) | 3.5 | -10.4 | -3.3 | -1.0 | 3.9
CC1=C(C#N)c2nc(N)c(C#N)c(C)c2/C1=C\c1ccc(OCC(=O)O)c(Cl)c1 | -0.6 | 2.5 | 31.5 | 1.0 | 37.4*

Bioassay records deposited in PubChem by Sanford-Burnham Center for Chemical Genomics.
